A short description of data set [1]: folding enthalpy; higher = less favourable; fluorescence melt of hairpins on a sequencing array, two-state fit. The note with it: sodium 0.088 M. An outline of the steps:
(§1)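 Cy3 signals were normalised both to pre-quench Cy3 and to control constructs. They came from library hairpins carrying annealed Cy3 and quencher oligos on a sequenced MiSeq flow cell, imaged in 50 mM Na-HEPES pH 8.0, 25 mM NaCl, in 2.5 °C steps up to 60 °C. Bootstrapped two-state fits gave melting temperature and folding enthalpy, and four replicates were combined by inverse variance. Fitted temperatures were then raised by 9.35 °C to match UV melts.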

A short description of data set [2]: melting temperature; fluorescence melt of hairpins on a sequencing array, two-state fit, raised by 9.35 °C to match UV melts. The note with it: sodium 0.088 M. An outline of the steps:
as §1

In the case of GCCTGGCGAAAGCACGGC (((..((....))..))), in data set [1], the folding enthalpy is -24.3 kcal/mol. Besides, in data set [2], the Tm worked out at 59.1 °C.

Take GGTCGTCGAAAGACAACC (((.(((....))).))): the folding enthalpy in data set [1] was -26.1 kcal/mol. Besides, the Tm in data set [2] is 48.9 °C.

As to GCGACCCCTCGC ((((....)))), in data set [1], the folding enthalpy was -23.4 kcal/mol. Also, the Tm in data set [2] is 50.1 °C.

On to GTAGGAGGAAACTCTTAC (((.(((....))).))), for which the folding enthalpy in data set [1] was -17.8 kcal/mol. For the same sequence, the Tm in data set [2] worked out at 34.8 °C.

As for GATCGCCCAGGCGATC ((((((....)))))), the folding enthalpy in data set [1] is -25.1 kcal/mol. Further, in data set [2], the Tm was 68.2 °C.

Take GGTAGAGAAATCTACC ((((((....)))))): the folding enthalpy in data set [1] is -25.2 kcal/mol. Besides, in data set [2], the Tm is 49.2 °C.

Consider GACAATACGAAAGTAGTC (((..(((....)))))), for which, in data set [1], the folding enthalpy is -16.4 kcal/mol. The Tm in data set [2] turned out to be 30.3 °C.

Consider GTCATTCGAAAGAAAGAC (((.(((....))).))), for which the folding enthalpy in data set [1] was -30.6 kcal/mol. Moreover, the Tm in data set [2] stood at 38.4 °C.

As to GAGTCGCCGAAAGGCCTC (((..(((....)))))), the folding enthalpy in data set [1] was -12.2 kcal/mol. Besides, the Tm in data set [2] worked out at 29.3 °C.

For GTGGAAACGAAAGTTCAC (((..(((....)))))), the folding enthalpy in data set [1] was -19.5 kcal/mol. In addition, in data set [2], the Tm was determined as 33.7 °C.

For the sequence GTCCCCGAAAGGGCGAC ((((((....))).))), in data set [1], the folding enthalpy is -20.8 kcal/mol. The Tm in data set [2] is 52.7 °C.

As for GATCATTCTGATGATC ((((((....)))))), the folding enthalpy in data set [1] was -39.7 kcal/mol. Also, in data set [2], the Tm amounted to 49.5 °C.

For the sequence GCAGTCGGAAACGACTAC (.(((((....))))).), the folding enthalpy in data set [1] is -13.4 kcal/mol. Also, in data set [2], the Tm is 41.7 °C.

Consider GACGTAGGAAACCACGTC (((((.(....).))))), for which, in data set [1], the folding enthalpy was -29.5 kcal/mol. In data set [2], the Tm was found to be 47.2 °C.

For GCGGACGAAAGTCTCCGC ((((((....)))..))), the folding enthalpy in data set [1] is -25.7 kcal/mol. Further, the Tm in data set [2] stood at 51.3 °C.

Regarding GTTTGTCCGAAAGGAAAC (((..(((....)))))), the folding enthalpy in data set [1] is -18.9 kcal/mol. The Tm in data set [2] amounted to 35.9 °C.

On to GATCCACCGGTGGATC ((((((....)))))), for which the folding enthalpy in data set [1] is -50 kcal/mol. Besides, in data set [2], the Tm was 60.3 °C.

As for AGCTAGAAATAGCT (((((....))))), the folding enthalpy in data set [1] is -14.9 kcal/mol. Also, in data set [2], the Tm turned out to be 41.3 °C.

As to GAAATCGGAAACGATCTC ((.((((....)))).)), the folding enthalpy in data set [1] is -17.4 kcal/mol. The Tm in data set [2] came to 29.3 °C.

With GCAGATGGAAACATCTAC (.(((((....))))).), the folding enthalpy in data set [1] was -19.1 kcal/mol. Besides, in data set [2], the Tm came to 34.7 °C.

Take GTTTTCCGAAAGGAAAC (((.(((....)))))): the folding enthalpy in data set [1] was -13.6 kcal/mol. The Tm in data set [2] came out at 47.8 °C.

On to TGTTGGAAACAACA (((((....))))), for which the folding enthalpy in data set [1] is -18.5 kcal/mol. Also, the Tm in data set [2] amounted to 42.9 °C.

Turning to GGTGAACCGAAAGGTACC (((..(((....)))))), in data set [1], the folding enthalpy was -18 kcal/mol. The Tm in data set [2] was 37.8 °C.

With GGTCGCCGAAAGGCAACC (((.(((....))).))), in data set [1], the folding enthalpy was -24.6 kcal/mol. Moreover, the Tm in data set [2] came to 56.1 °C.

In the case of GTTGGCGAAAGCCGGAAC ((((((....)))..))), the folding enthalpy in data set [1] was -7.97 kcal/mol. The Tm in data set [2] came to 27.8 °C.

Take GCGGTGCCCGC ((((...)))): the folding enthalpy in data set [1] was -19.3 kcal/mol. Further, the Tm in data set [2] turned out to be 55.5 °C.

In the case of GTGTCCGAAAGGACCAC ((((((....))).))), in data set [1], the folding enthalpy is -10.2 kcal/mol. Further, the Tm in data set [2] was found to be 48.5 °C.

In the case of GGGTAGGGAAACCTATCC ((.((((....)))).)), the folding enthalpy in data set [1] is -29.7 kcal/mol. Besides, in data set [2], the Tm was determined as 46.6 °C.

In the case of GCCGCGCGAAAGCTGGGC (((..((....))..))), in data set [1], the folding enthalpy was -20 kcal/mol. For the same sequence, the Tm in data set [2] was found to be 56.3 °C.

As for GGCGATGGAAACACCGCC ((((.((....)).)))), in data set [1], the folding enthalpy was -51.7 kcal/mol. In data set [2], the Tm came out at 54 °C.

Take GTCGTACGAAAGTAGAC (((.(((....)))))): the folding enthalpy in data set [1] was -32.4 kcal/mol. Also, the Tm in data set [2] worked out at 52 °C.

Take GATCCTCGGAGGATC ((((((...)))))): in data set [1], the folding enthalpy is -33.5 kcal/mol. Moreover, the Tm in data set [2] worked out at 51.6 °C.

On to GTAGGCGGAAACGCCTGC (.(((((....))))).), for which, in data set [1], the folding enthalpy was -18.6 kcal/mol. Also, the Tm in data set [2] came to 56.7 °C.

With GATCTGGACTCAGATC ((((((....)))))), the folding enthalpy in data set [1] was -46.3 kcal/mol. In addition, the Tm in data set [2] worked out at 53.1 °C.

For the sequence GCAAAGCGAAAGCTATGC (((.(((....))).))), the folding enthalpy in data set [1] was -33.5 kcal/mol. Also, the Tm in data set [2] was found to be 52 °C.

Regarding GATCATCAGTATGATC ((((((....)))))), the folding enthalpy in data set [1] is -29.4 kcal/mol. Besides, the Tm in data set [2] was 45.8 °C.

Take GCGCACGAAAGTGACGC ((((((....))).))): in data set [1], the folding enthalpy is -24 kcal/mol. For the same sequence, the Tm in data set [2] is 63.3 °C.

The values are drawn from the array DNA melting data of Ke et al. (doi:10.1101/2024.01.08.574731).
